Measured values collected from several papers.
Lines come from different studies, so protocols differ.

[2H]C([2H])(c1cc(F)c(F)cc1F)n1c(=O)n(Cc2ncn(C)n2)c(=O)[nH]/c1=N\c1cc2cn(C)nc2cc1Cl  Cmax (male Sprague-Dawley rat, plasma; oral, 25 mg/kg): 41400 ng/mL
CCC[C@@](N)(CO)CCc1ccc(OCCCCCC(C)C)cc1  Cmax (rat, plasma; oral, 30 mg/kg): 788 nM
Cl.Cl.O=C(CCN1CCCCC1)c1ccc(-c2ccc(C(=O)CCN3CCCCC3)cc2)cc1  Cmax (Sprague-Dawley rat, plasma; intravenous, 5 mg/kg): 725 ng/mL
Cn1cnc(Cn2c(=O)[nH]/c(=N\c3cc4cn(C)nc4cc3Cl)n(Cc3cc(F)c(F)cc3F)c2=O)n1  Cmax (male Sprague-Dawley rat, plasma; intravenous, 5 mg/kg): 29100 ng/mL
COC(=O)C(NC(=O)c1cn(CCCCCF)c2ccccc12)C(C)(C)C (stereo not drawn)  Cmax (male Sprague-Dawley rat, plasma; subcutaneous, 50 µg/kg): 1.72 ng/mL
O=C(Nc1cccnn1)N1CCN([C@@H]2CCOc3cc(C(F)(F)F)ccc32)CC1  Cmax (male Sprague-Dawley rat, plasma; oral, 0.3 mg/kg): 130 nM
Cc1ncc(C)n2nc(/C=C/c3nc(N4CCCC4)cc(N4CCOCC4)n3)nc12  Cmax (male Sprague-Dawley rat, plasma; oral, 0.3 mg/kg): 36 nM
O=C([O-])C(=O)[O-].[NH-][C@@H]1CCCC[C@H]1[NH-].[Pt+4] (relative stereo)  Cmax (rat, plasma; intravenous, 5 mg/kg): 2450 ng/mL
CCCCCn1cc(C(=O)Nc2cccc3ccccc23)c2ccccc21  Cmax (male Long-Evans rat, plasma; intraperitoneal, 3 mg/kg): 296 ng/mL
C#Cc1ccc2c(c1)C(c1ccccn1)=NCc1c(-c3cnco3)ncn1-2  Cmax (rat, plasma; oral, 2 mg/kg): 395 nM
[2H]C([2H])([2H])n1cc2cc(Nc3nc(=O)n(Cc4ncn(C)n4)c(=O)n3Cc3cc(F)c(F)cc3F)c(Cl)cc2n1  Cmax (male Sprague-Dawley rat, plasma; oral, 25 mg/kg): 34000 ng/mL
COc1ccc2c3c1O[C@H]1C[C@@H](OC(=O)c4ccccc4)C=C[C@@]31CCN(C)C2  Cmax (rat, brain; intravenous, 5 mg/kg): 13600 ng/g
